Laboratory results published in ChEMBL document CHEMBL3124839, “Polyamine transport inhibitors: design, synthesis, and combination therapies with difluoromethylornithine” (J Med Chem, 2014).
Active and inactive are the calls of the source. The calls are words filed in the database; no cut-off is given here.

Key:
Homo sapiens [1] = organism: Homo sapiens; test: Inhibition of polyamine transport system-mediated [3H]-spermidine uptake in DFMO-treated human L3.6PL cells at IC10 after 48 hrs in presence of aminoguanidine
CHO-MG = test: Cytotoxicity against polyamine transport-deficient CHO-MG cells assessed as growth inhibition after 48 hrs by MTS assay in presence of aminoguanidine; format: ADME, cell-based; settings: Cricetulus griseus
Outline: (§1)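 CHO and transport-deficient CHO-MG* cells (CHO-MG* medium with 2 μg/mL L-proline) plated at 10 000 cells/mL and pretreated 24 h with 1 mM aminoguanidine. Compound in PBS added after overnight incubation, then 48 h at 37 °C, 5% CO2. Growth read by MTS formazan absorbance at 490 nm against untreated control.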

[2] = Inhibition of polyamine transport system-mediated [3H]-spermidine uptake in DFMO-treated human L3.6PL cells after 48 hrs in presence of spermidine and aminoguanidine
CHO = test: Cytotoxicity against CHO cells assessed as growth inhibition after 48 hrs by MTS assay in presence of aminoguanidine; format: cell-based, Cricetulus griseus; settings: for IC50: Cricetulus griseus, CHO; for IC10: chinese hamster, cho; outline: as §1
[3] = Cytotoxicity against human L3.6PL cells assessed as growth inhibition after 48 hrs by MTS assay in presence of aminoguanidine; format: cell-based; settings: for IC50: Homo sapiens, L3.6pl; for IC10: human, l3.6pl
[4] = Cytotoxicity against human L3.6PL cells assessed as cell viability at 0.1 uM after 48 hrs by MTS assay in presence of aminoguanidine relative to control; format: cell-based; settings: read-out: Activity
Outline: (§2)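 L3.6pl cells plated at 5000 cells/mL and pretreated 24 h with 250 μM aminoguanidine. Exposed to compound for 48 h at 37 °C. Growth read by MTS absorbance at 490 nm relative to untreated control.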

[5] = Selectivity ratio of IC50 for polyamine transport-deficient CHO-MG cells to IC50 for CHO cells; format: ADME, cell-based, Cricetulus griseus; settings: chinese hamster, polyamine transport-deficient CHO-MG cells and CHO cells; read-out: Ratio IC50
Homo sapiens [6] = organism: Homo sapiens; test: Inhibition of polyamine transport system in human L3.6PL cells assessed as total polyamine level at 7 uM after 48 hrs by HPLC analysis in presence of spermidine and aminoguanidine relative to control; format: cell-based
Outline: (§3)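 L3.6pl cells (450 000 per 6 mL medium with 10% FBS) pretreated 24 h with 250 μM aminoguanidine, then 48 h at 37 °C with DFMO 8 mM, Spd 1 μM, PTI 7 μM, alone or combined. Acid lysates dansylated with 1,7-diaminoheptane as internal standard and polyamines quantified by HPLC as nmol/mg BCA protein. Growth given relative to untreated control.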

Homo sapiens [7] = organism: Homo sapiens; test: Inhibition of polyamine transport system in human L3.6PL cells assessed as total polyamine level at 7 uM after 48 hrs by HPLC analysis in presence of aminoguanidine relative to control; format: cell-based; outline: as §3
Homo sapiens [8] = organism: Homo sapiens; test: Inhibition of polyamine transport system in DFMO-treated human L3.6PL cells assessed as reduction in intracellular putrescine level at 7 uM after 48 hrs by HPLC analysis in presence of spermidine and aminoguanidine; format: cell-based; outline: as §3
Homo sapiens [9] = organism: Homo sapiens; test: Inhibition of polyamine transport system in human L3.6PL cells assessed as reduction in intracellular spermidine level at 7 uM after 48 hrs by HPLC analysis in presence of spermidine and aminoguanidine relative to control; format: cell-based; outline: as §3
[10] = Cytotoxicity against human L3.6PL cells assessed as growth at 7 uM after 48 hrs in presence of spermidine and aminoguanidine relative to control; format: functional; settings: read-out: Activity; outline: as §3
[11] = Competitive inhibition of polyamine transport system-mediated [3H]-spermidine uptake in DFMO-treated human L3.6PL cells after 15 mins by Lineweaver-Burk plot analysis in presence of aminoguanidine
Outline: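 3H-spermidine uptake in L3.6pl cells in HBSS (with Ca2+/Mg2+) at 37 °C for 15 min, with 3H-Spd fixed at 1 μM and PTI at 0–3 μM. Cells were lysed in 0.1% SDS, counted by scintillation and normalized to BCA protein.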

Homo sapiens [12] = organism: Homo sapiens; test: Inhibition of polyamine transport system in DFMO-treated human L3.6PL cells assessed as increase in spermine level at 7 uM after 48 hrs by HPLC analysis in presence of spermidine and aminoguanidine relative to control; design: scale not given: the % may be the effect or the level left; outline: as §3
Homo sapiens [13] = organism: Homo sapiens; test: Inhibition of polyamine transport system in human L3.6PL cells assessed as reduction in intracellular spermidine level at 7 uM after 48 hrs by HPLC analysis in presence of aminoguanidine relative to control; format: cell-based; outline: as §3
[14] = Cytotoxicity against human L3.6PL cells assessed as growth at 7 uM after 48 hrs in presence of aminoguanidine relative to control; format: functional; settings: read-out: Activity; outline: as §3
Homo sapiens [15] = organism: Homo sapiens; test: Inhibition of polyamine transport system in DFMO-treated human L3.6PL cells assessed as reduction in intracellular spermidine level at 7 uM after 48 hrs by HPLC analysis in presence of spermidine and aminoguanidine relative to control; format: cell-based; outline: as §3
[16] = Inhibition of polyamine transport system-mediated [3H]-spermidine uptake in DFMO-treated CHO cells after 48 hrs in presence of spermidine and aminoguanidine; settings: Cricetulus griseus
[17] = Cytotoxicity against DFMO-treated human L3.6PL cells assessed as growth at 7 uM after 48 hrs in presence of spermidine and aminoguanidine relative to control; format: functional; settings: read-out: Activity; outline: as §3
[18] = Cytotoxicity against human L3.6PL cells assessed as growth inhibition after 48 hrs by MTS assay; format: cell-based
Homo sapiens [19] = organism: Homo sapiens; test: Inhibition of polyamine transport system in DFMO-treated human L3.6PL cells assessed as total polyamine level at 7 uM after 48 hrs by HPLC analysis in presence of spermidine and aminoguanidine relative to control; outline: as §3
[20] = Cytotoxicity against human L3.6PL cells assessed as cell viability at 0.01 uM after 48 hrs by MTS assay in presence of aminoguanidine relative to control; format: cell-based; settings: read-out: Activity; outline: as §2
Homo sapiens [21] = organism: Homo sapiens; test: Inhibition of polyamine transport system-mediated [3H]-spermidine uptake in DFMO-treated human L3.6PL cells after 48 hrs in presence of putrescine and aminoguanidine
Homo sapiens [22] = organism: Homo sapiens; test: Inhibition of polyamine transport system-mediated [3H]-spermidine uptake in DFMO-treated human L3.6PL cells after 48 hrs in presence of spermine and aminoguanidine
[23] = Homo sapiens, L3.6pl, read-out: EC50

inhibition (Homo sapiens [1]) | EC50 [2] | EC50 [2, 23] | EC50 [16] | SMILES | IC50 (CHO-MG) | IC50 (CHO) | IC10 (CHO) | IC50 [3] | IC10 [3] | selectivity ratio [5] | Ki [11] | also measured
inactive | Not Active |  |  | Cl.NCCCCNCCCCNCc1cccc(CNCCCCNCCCCN)c1 | 30 µM | 0.028 µM | 0.01 µM | 52.2 µM | 0.1 µM | 1070 |  | viability at 48 h, 0.1 µM [4]: 8%
 |  | 1.4 µM | 0.42 µM | CNCCCCNCCCCNCc1cc(CNCCCCNCCCCNC)cc(CNCCCCNCCCCNC)c1.Cl | 122 µM | > 100 µM | 10 µM | > 100 µM | 10 µM |  | 0.055 µM | Activity (Homo sapiens [6]): 37.4 nmol/mg; Activity (Homo sapiens [7]): 40.4 nmol/mg; inhibition (Homo sapiens [8]): Active; inhibition (Homo sapiens [9]): 33%; growth at 7 µM [10]: 88%; Activity (Homo sapiens [12]): 67%; inhibition (Homo sapiens [13]): 27%; growth at 7 µM [14]: 117%; inhibition (Homo sapiens [15]): 87%; growth at 7 µM [17]: 70%; IC50 [18]: 183 µM; Activity (Homo sapiens [19]): 19.9 nmol/mg
inactive | Not Active |  |  | Cl.NCCCCNCCCCNCCCCNCc1cccc(CNCCCCNCCCCNCCCCN)c1 | 13.4 µM | 0.04 µM | 0.01 µM | 7.5 µM | 0.01 µM | 335 |  | viability at 48 h, 0.01 µM [20]: 8%
 |  | 0.77 µM | 0.34 µM | Cl.NCCCCNCCCCNCc1cc(CNCCCCNCCCCN)cc(CNCCCCNCCCCN)c1 | 66.9 µM | > 100 µM | 10 µM | > 100 µM | 10 µM |  | 0.036 µM | inhibition (Homo sapiens [21]): Active; inhibition (Homo sapiens [22]): Active; IC50 [18]: 188 µM

Second part, the compound before the results:

SMILES | inhibition (Homo sapiens [1]) | EC50 [2] | EC50 [2, 23] | EC50 [16] | IC50 (CHO-MG) | IC50 (CHO) | IC10 (CHO) | IC50 [3] | IC10 [3] | selectivity ratio [5] | Ki [11] | also measured
Cl.NCCCCNCCCCNCCCCNC(=O)c1cc(C(=O)NCCCCNCCCCNCCCCN)cc(C(=O)NCCCCNCCCCNCCCCN)c1 | inactive | Not Active |  |  | 69.1 µM | 16 µM | 1 µM | 9.7 µM | 1 µM | 4.3 |  | 
NCCCCNCCCCNCc1c2ccccc2cc2ccccc12 |  |  |  |  |  |  |  |  |  | 148 |  | 
Cl.NCCCCNCCCCNCc1ccc(CNCCCCNCCCCN)cc1 |  |  |  |  |  | 0.027 µM | 0.001 µM |  |  | 727 |  | 
Cl.NCCCNCCCCNCCCNC(=O)c1cc(C(=O)NCCCNCCCCNCCCN)cc(C(=O)NCCCNCCCCNCCCN)c1 |  | Not Active |  |  |  |  |  | 47.5 µM | 8 µM |  |  | 
Cl.NCCCC[C@H](N)C(=O)NCCCNCCCCNCCCN |  |  |  |  |  |  | > 100 µM |  | > 100 µM |  |  | 
Cl.NCCCCNCCCCNC(=O)c1cc(C(=O)NCCCCNCCCCN)cc(C(=O)NCCCCNCCCCN)c1 |  |  | 89.8 µM | 60 µM | > 100 µM | > 100 µM | > 100 µM | > 100 µM | > 100 µM |  | 0.398 µM | 
